# Publication PMC12135072 (RSC Medicinal Chemistry, 2025)
# Experiments:
# [1] = tested on: A549 (ATCC – CCL-185, lung carcinoma); assay: MTT cell viability assay, A549; assay type: cell-based; settings: Homo sapiens, A549, read-out: IC50 A549
# MCF7 cells = assay: Cell cycle analysis; assay type: cell-based; settings: for S phase population / cells in G1 phase / cells in G2 (G2/M) phase: MCF7, 24 hours; for S phase population: compounds at IC50
# Summary of the method: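 MCF7 cells were treated with the test compounds for 24 and 48 h, with etoposide as the positive control and 0.1% DMSO as the vehicle. Cells were stained with propidium iodide and their G1, S and G2 distribution was read by flow cytometry. n = 3; two-way ANOVA with Tukey's test.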
# MCF7 spheroids = assay: Spheroid formation assay; assay type: cell-based; settings: 72 hours of treatment
# Summary of the method: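 Agar was liquefied in normal saline, sterilized and cast into 3D molds, which were rinsed with culture medium. MCF7 cells were seeded onto the molds and left 20 min to adhere, then medium with varied test-compound concentrations was added. Spheroid dimensions were tracked by live-cell imaging and compared with untreated controls.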
# MCF-7 cells = assay: Colony formation assay; assay type: cell-based
# [2] = tested on: chorioallantoic membrane (CAM) blood vessel formation; assay: Ex ovo chorioallantoic membrane; assay type: in vivo, chicken; settings: concentration-dependent, over time
# [3] = tested on: MRC5 (ATCC – CCL-171, human diploid fibroblast cell line)
# MCF7 breast cancer cells = assay: Apoptosis, annexin V staining and flow cytometry; assay type: cell-based
# Summary of the method: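 MCF7 cells were exposed to the test compounds for 24 or 48 h, with etoposide (10 μM) as the positive control and 0.1% DMSO as the untreated control. Cells were stained with annexin V and analysed by flow cytometry into live, early apoptotic and late apoptotic fractions.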
# [4] = tested on: HCT116 (ATCC – CCL-247, colon carcinoma); assay: MTT cell viability assay, HCT116; assay type: cell-based; settings: Homo sapiens, HCT-116, read-out: IC50 HCT116
# MCF7 cell line = assay: γH2AX labelling for DNA double-strand breaks; assay type: cell-based; settings: compounds at IC50, etoposide 10 μM
# Summary of the method: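 To detect DNA double-strand breaks, MCF7 cells were exposed to the test compounds for 24 and 48 h, with etoposide as the positive control and 0.1% DMSO as the vehicle. γH2AX labelling was quantified by flow cytometry. n = 3; two-way ANOVA with Tukey's test.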
# [5] = tested on: MRC5 (ATCC – CCL-171, human diploid fibroblast cell line); assay: cells; settings: MRC5, read-out: IC50 MRC5
# [6] = tested on: MCF7 (ATCC – HTB-22, breast carcinoma); assay: MTT cell viability assay, MCF7; assay type: cell-based; settings: for IC50: Homo sapiens, MCF7, read-out: IC50 MCF7; for higher potency compared to previously reported fused pyran derivative III: MCF7 IC50 versus III
# [7] = MCF7, 48 hours, compounds at IC50, ETP 10 μM
# [8] = MCF7, 24 hours, compounds at IC50
# [9] = MCF7, 24 hours, compounds at IC50, etoposide 10 μM
# [10] = MCF7, 48 hours, compounds at IC50, etoposide 10 μM
IC50 [1] [µM],IC50 [4] [µM],SMILES,S phase population (MCF7 cells) [%],"cells in G1 phase (MCF7 cells; compounds at IC50, ETP 10 μM) [%]","cells in G2 (G2/M) phase (MCF7 cells; compounds at IC50, ETP 10 μM) [%]",G1 phase population (MCF7 cells; [7]) [%],spheroid size versus untreated control (MCF7 spheroids),"percentage of colony formation (MCF-7 cells; MCF-7, compound at IC10) [%]","percentage of colony formation (MCF-7 cells; MCF-7, compound at IC50) [%]","percentage of colony formation (MCF-7 cells; MCF-7, compound at IC90) [%]",new blood vessel formation versus untreated controls [2],toxicity to MRC5 (MCR5) cells [3],live cells (MCF7 breast cancer cells; [8]) [%],early apoptotic cells (MCF7 breast cancer cells; [9]) [%],late apoptotic cells (MCF7 breast cancer cells; [9]) [%],early apoptotic cells (MCF7 breast cancer cells; [10]) [%],late apoptotic cells (MCF7 breast cancer cells; [10]) [%],"γH2AX levels (MCF7 cell line; MCF7, 24 hours)","γH2AX levels (MCF7 cell line; MCF7, 48 hours)",IC50 [5] [µM],further results
110 ± 4.94,129 ± 5.79,"Cc1cn(-c2ccc(C3C(C#N)=C(N)OC4=C3C(=O)CC(C)(C)C4)cc2)cn1 (centres unmarked) [Compound 8b, 2-Amino-7,7-dimethyl-4-(4-(4-methyl-1H-imidazol-1-yl)phenyl)-5-oxo-5,6,7,8-tetrahydro-4H-chromene-3-carbonitrile]",15.11 ± 2.59,41.59 ± 7.44,30.79 ± 5.11,45.22 ± 0.82,marked reduction in size,97.7 ± 1.53,76 ± 2.65,15 ± 5,significant reduction in new blood vessel formation,nontoxic,87.55 ± 0.08,2.66 ± 0.12,7.87 ± 0.02,5.27 ± 0.13,9.46 ± 0.22,4.71 ± 0.75,21.62 ± 3.38,> 200,"G2 (G2/M) phase population (MCF7 cells; [7]): 28.83 ± 0.52%; debris/dead cells (MCF7 breast cancer cells; MCF7, 48 hours, compound at IC50): 0.82 ± 0.30%; live cells (MCF7 breast cancer cells; [10]): 84.45 ± 0.64%; IC50 [6]: 4.22 ± 0.81 µM; higher potency compared to previously reported fused pyran derivative III [6]: 3 fold"
111 ± 4.91,143 ± 6.35,"Cc1nccn1-c1ccc(C2C(C#N)=C(N)OC3=C2C(=O)CC(C)(C)C3)cc1 (centres unmarked) [Compound 8a, 2-Amino-7,7-dimethyl-4-(4-(2-methyl-1H-imidazol-1-yl)phenyl)-5-oxo-5,6,7,8-tetrahydro-4H-chromene-3-carbonitrile]",21.11 ± 3.39,37.08 ± 5.07,30.63 ± 4.35,47.08 ± 0.6,pronounced reduction in size,94.3 ± 4.04,74.3 ± 2.08,5.67 ± 4.04,significant reduction in new blood vessel formation,nontoxic,86.4 ± 0.15,4.27 ± 0.20,7.6 ± 0.01,5.89 ± 0.20,6.17 ± 0.13,2.89 ± 0.99,20.3 ± 2.74,> 200,IC50 [6]: 8.24 ± 0.19 µM; higher potency compared to previously reported fused pyran derivative III [6]: 1.5 fold
